From ChEMBL document CHEMBL4130549, “Synthesis and bioactivities study of new antibacterial peptide mimics: The dialkyl cationic amphiphiles” (Eur J Med Chem, 2018)
Active and inactive are the calls of the source. The calls are words filed in the database; no cut-off is given here.

Tests used:
[1] = test system: Salmonella enterica; test: Antibacterial activity against Salmonella enterica after 16 to 20 hrs by broth microdilution method; type: functional
Outline: (§1)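 Broth microdilution per CLSI in cation-adjusted Mueller-Hinton broth; 4-6 h cultures (~10⁸ CFU/mL) diluted to ~10⁶ CFU/mL and mixed 1:1 with twofold dilutions of water-dissolved compound (256 to 0.5 µg/mL). Incubated 16-20 h at 37 °C; MIC read visually. Each concentration run in duplicate, whole experiment repeated at least twice. MRSA, KPC and NDM-1 strains were clinical isolates.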

[2] = Hemolytic activity in sheep RBC after 1 hr; type: ADME, cell-based, Ovis aries, Erythrocyte; settings: sheep red blood cells (erythrocytes)
Outline: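 Sheep RBCs suspended at 5% in PBS; 150 µL added to 50 µL compound dilutions (5120 to 10 µg/mL series). Incubated 1 h at 37 °C, then centrifuged; supernatant absorbance read at 540 nm. Lysis (%) = (A−A0)/(Atotal−A0)×100, with untreated 5% RBC as A0 and 0.1% Triton X-100 as total.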

[3] = test system: Escherichia coli; test: Induction of inner membrane permeabilization in Escherichia coli ATCC 25922 at 20 ug/ml measured every 2 mins for 12 mins by propidium iodide staining based fluorescence assay; type: functional, organism-based
Outline: (§2)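 Mid-log cells (~10^8 CFU/mL) pre-incubated with propidium iodide (10 µM, 50 µL), 30 min for S. aureus and 40 min for E. coli. Fluorescence (ex 535/em 617 nm) read for 8 min, then compound added to 20 µg/mL final and monitored every 2 min for 12 min. Water-treated control.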

[4] = test system: Staphylococcus aureus; test: Induction of inner membrane permeabilization in Staphylococcus aureus ATCC 29213 at 20 ug/ml measured every 2 mins for 12 mins by propidium iodide staining based fluorescence assay; type: functional, organism-based; outline: as §2
[5] = test system: Escherichia coli; test: Induction of outer membrane permeabilization in Escherichia coli ATCC 25922 at 20 ug/ml measured every 2 mins for 12 mins by NPN staining based fluorescence assay; type: functional, organism-based
Outline: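 Mid-log E. coli (~10^8 CFU/mL) in black plates pre-incubated about 40 min with NPN (10 µM, 50 µL). Baseline read 8 min (ex 350/em 420 nm), then compound added to 20 µg/mL final and fluorescence followed every 2 min for 12 min. Water-treated control.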

[6] = test system: Escherichia coli; test: Induction of cytoplasmic membrane depolarization in Escherichia coli ATCC 25922 at 20 ug/ml measured every 2 mins for 12 mins by diSC35 staining based fluorescence assay; type: functional, organism-based
Outline: (§3)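 Mid-log cells (4–6 h) pelleted, washed and resuspended (~10^8 CFU/mL) in PBS for S. aureus, or in 5 mM HEPES, 5 mM glucose and 100 mM KCl (1:1:1) for E. coli. Preloaded with diSC35 (10 µM, 50 µL), 30 min for S. aureus and 40 min plus EDTA (200 µM, 50 µL) for E. coli. Baseline read 8 min (ex 622/em 670 nm), then compound added to 20 µg/mL final and read every 2 min for 12 min. Water control.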

[7] = test system: Enterococcus faecalis; test: Antibacterial activity against Enterococcus faecalis after 16 to 20 hrs by broth microdilution method; type: functional; outline: as §1
[8] = test system: Staphylococcus aureus; test: Induction of cytoplasmic membrane depolarization in Staphylococcus aureus ATCC 29213 at 20 ug/ml measured every 2 mins for 12 mins by diSC35 staining based fluorescence assay; type: functional, organism-based; outline: as §3
[9] = test system: Staphylococcus aureus; test: Antibacterial activity against Staphylococcus aureus ATCC 29213 after 16 to 20 hrs by broth microdilution method; type: functional
Outline: (§4)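 CLSI broth microdilution in cation-adjusted Mueller-Hinton broth. A 4-6 h culture was diluted to about 10⁶ CFU/mL and mixed 1:1 with twofold compound dilutions (256–0.5 µg/mL before mixing) prepared from aqueous stocks. Plates were incubated at 37 °C for 16-20 h. Each concentration was tested in duplicate, and the experiment was repeated at least twice.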

[10] = test system: Escherichia coli; test: Antibacterial activity against Escherichia coli ATCC 25922 after 16 to 20 hrs by broth microdilution method; type: functional; outline: as §1
[11] = test system: Staphylococcus aureus; test: Antibacterial activity against methicillin-resistant Staphylococcus aureus isolate M4 after 16 to 20 hrs by broth microdilution method; type: functional; outline: as §4
[12] = test system: Staphylococcus aureus; test: Antibacterial activity against methicillin-resistant Staphylococcus aureus isolate M3 after 16 to 20 hrs by broth microdilution method; type: functional; outline: as §4
[13] = test system: Staphylococcus aureus; test: Antibacterial activity against methicillin-resistant Staphylococcus aureus isolate M7 after 16 to 20 hrs by broth microdilution method; type: functional; outline: as §4
[14] = test system: Staphylococcus aureus; test: Antibacterial activity against methicillin-resistant Staphylococcus aureus isolate M10 after 16 to 20 hrs by broth microdilution method; type: functional; outline: as §4
[15] = test system: Staphylococcus aureus; test: Antibacterial activity against methicillin-resistant Staphylococcus aureus isolate M2 after 16 to 20 hrs by broth microdilution method; type: functional; outline: as §4
[16] = test system: Staphylococcus aureus; test: Antibacterial activity against methicillin-resistant Staphylococcus aureus isolate M8 after 16 to 20 hrs by broth microdilution method; type: functional; outline: as §4
[17] = test system: Staphylococcus aureus; test: Antibacterial activity against methicillin-resistant Staphylococcus aureus isolate M9 after 16 to 20 hrs by broth microdilution method; type: functional; outline: as §4
[18] = test system: Staphylococcus aureus; test: Antibacterial activity against methicillin-resistant Staphylococcus aureus after 16 to 20 hrs by broth microdilution method; type: functional; outline: as §4
[19] = test system: Staphylococcus aureus; test: Antibacterial activity against methicillin-resistant Staphylococcus aureus isolate M5 after 16 to 20 hrs by broth microdilution method; type: functional; outline: as §4
[20] = test system: Staphylococcus aureus; test: Antibacterial activity against methicillin-resistant Staphylococcus aureus isolate M6 after 16 to 20 hrs by broth microdilution method; type: functional; outline: as §4
[21] = test system: Staphylococcus aureus; test: Antibacterial activity against methicillin-resistant Staphylococcus aureus isolate M1 after 16 to 20 hrs by broth microdilution method; type: functional; outline: as §4

Row | Structure (SMILES) | MIC [1] | HC50 at 1 h [2] | Activity [3] | Activity [4] | Activity [5] | Activity [6] | MIC [7] | Activity [8] | MIC [9] | MIC [10] | MIC [11] | MIC [12] | MIC [13] | MIC [14] | MIC [15] | MIC [16] | MIC [17] | MIC [18] | MIC [19] | MIC [20] | other results
1 | CCCCN(CCCC)C(=O)[C@@H](N)CCCCN.Cl.Cl | 128 µg/mL | 743 µg/mL | Active | Active | Active | Active | 128 µg/mL | Active | > 128 µg/mL | > 128 µg/mL | – | – | – | – | – | – | – | – | – | – | –
2 | CCCCCCN(CCCCCC)C(=O)[C@@H](N)CCCCN.Cl.Cl | 64 µg/mL | 496 µg/mL | Active | Active | Active | Active | 64 µg/mL | Active | 64 µg/mL | 64 µg/mL | – | – | – | – | – | – | – | – | – | – | –
3 | CCN(CC)C(=O)[C@@H](N)CCCCN.Cl.Cl | > 128 µg/mL | > 1000 µg/mL | Active | Active | Active | Active | > 128 µg/mL | Active | > 128 µg/mL | > 128 µg/mL | – | – | – | – | – | – | – | – | – | – | –
4 | CCCCCCCCCCN(CCCCCCCCCC)C(=O)[C@@H](N)CO.Cl | > 128 µg/mL | > 1000 µg/mL | Active | Active | Active | Active | 8 µg/mL | Active | 8 µg/mL | > 128 µg/mL | 4 µg/mL | 4 µg/mL | 8 µg/mL | 16 µg/mL | 4 µg/mL | 16 µg/mL | 16 µg/mL | 16 µg/mL | 16 µg/mL | 8 µg/mL | MIC [21]: 16 µg/mL
5 | CCCCCCCCN(CCCCCCCC)C(=O)[C@@H](N)CC(C)C.Cl | > 128 µg/mL | > 1000 µg/mL | Active | Active | Active | Active | 2 µg/mL | Active | 2 µg/mL | 64 µg/mL | 2 µg/mL | 2 µg/mL | 4 µg/mL | 4 µg/mL | 2 µg/mL | 4 µg/mL | 4 µg/mL | 4 µg/mL | 4 µg/mL | 4 µg/mL | MIC [21]: 4 µg/mL
6 | C[C@@H](O)[C@H]1C(=O)N2C(C(=O)O)=C(S[C@@H]3CN[C@H](C(=O)N(C)C)C3)[C@H](C)[C@H]12 [MEROPENEM] | – | – | – | – | – | – | – | – | – | < 0.125 µg/mL | – | – | – | – | – | – | – | – | – | – | –
7 | CCCCCN(CCCCC)C(=O)[C@@H](N)CCCCN.Cl.Cl | 128 µg/mL | 576 µg/mL | Active | Active | Active | Active | 128 µg/mL | Active | 128 µg/mL | 128 µg/mL | – | – | – | – | – | – | – | – | – | – | –
8 | CCCCCCCCN(CCCCCCCC)C(=O)[C@@H](N)Cc1ccccc1.Cl | > 128 µg/mL | > 1000 µg/mL | Active | Active | Active | Active | 128 µg/mL | Active | 8 µg/mL | > 128 µg/mL | 16 µg/mL | 16 µg/mL | 16 µg/mL | 32 µg/mL | 16 µg/mL | 32 µg/mL | 32 µg/mL | 32 µg/mL | 32 µg/mL | 32 µg/mL | MIC [21]: 32 µg/mL
9 | CCCCCCCCN(CCCCCCCC)C(=O)[C@@H](N)[C@@H](C)CC.Cl | > 128 µg/mL | 293 µg/mL | Active | Active | Active | Active | 4 µg/mL | Active | 4 µg/mL | > 128 µg/mL | 4 µg/mL | 4 µg/mL | 4 µg/mL | 4 µg/mL | 4 µg/mL | 4 µg/mL | 4 µg/mL | 4 µg/mL | 4 µg/mL | 4 µg/mL | MIC [21]: 4 µg/mL
10 | CCCCCCCCCCN(CCCCCCCCCC)C(=O)[C@H](N)CO.Cl | > 128 µg/mL | > 1000 µg/mL | Active | Active | Active | Active | 32 µg/mL | Active | 16 µg/mL | > 128 µg/mL | 32 µg/mL | 32 µg/mL | 32 µg/mL | 32 µg/mL | 32 µg/mL | 32 µg/mL | 32 µg/mL | 32 µg/mL | 32 µg/mL | 32 µg/mL | MIC [21]: 32 µg/mL
